Experimental data taken from ChEMBL document CHEMBL2202989, “New adamantane phenylalkylamines with σ-receptor binding affinity and anticancer activity, associated with putative antagonism of neuropathic pain” (J Med Chem, 2012).
Active and inactive are the calls of the source. The rule behind the calls is not given here.

Experiments:
[1] = test system: IGROV-1; experiment: Cell cycle arrest in human IGROV1 cells assessed as accumulation at S phase at 15 uM after 24 hrs using propidium iodide staining by FACS analysis (reference value: 29 %); type: functional
[2] = test system: MCF7; experiment: Growth inhibition of human MCF7 cells after 48 hrs by SRB assay; type: functional; conditions: MCF7, 48 h
How it was run: (§1)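 Cells grown in RPMI 1640 with 5% heat-inactivated FCS, 2 mM L-glutamine and antibiotics, 37 °C, 5% CO2. Seeded at 3500–30000 cells/well and left 24 h before dosing. DMSO solutions added at 10-fold dilutions from 100 to 0.01 μM for 48 h. Cells TCA-fixed and SRB-stained, absorbance read at 540 nm; GI50 derived against the time-zero plate.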

[3] = test system: BXPC-3; experiment: Cell cycle arrest in human BxPC3 cells assessed as accumulation at S phase at 50 uM after 24 hrs using propidium iodide staining by FACS analysis (reference value: 33 %); type: functional
How it was run: (§2)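 Cells were plated 24 h before treatment and exposed for 24 h at final 0.5, 5, 15 and 50 μM in 0.5% DMSO, against vehicle-treated controls. Cells were then trypsinised and fixed in cold ethanol for 3 h at 4 °C. They were stained in a mix of RNase (200 μg/mL) and PI (1 mg/mL) for 45 min at room temperature in the dark. Flow cytometry used 488 nm excitation and 10 000 gated cells. Phase percentages were assigned from DNA content.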

[4] = test system: PC-3; experiment: Cell cycle arrest in human PC3 cells assessed as accumulation at G2 phase at 5 uM after 24 hrs using propidium iodide staining by FACS analysis (reference value: 12 %); type: functional
[5] = test system: IGROV-1; experiment: Cell cycle arrest in human IGROV1 cells assessed as accumulation at G1 phase at 50 uM after 24 hrs using propidium iodide staining by FACS analysis (reference value: 27 %); type: functional; how it was run: as §2
[6] = Displacement of [3H]batrachotoxin benzoate from Na+ channel after 60 mins by liquid scintillation counting
How it was run: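 Na+ channel site 2 binding: vesicle preparation (150−500 μg protein) incubated 60 min with 20−25 nM [3H]BTX-B and 50 μg Leiurius quinquestriatus venom. Buffer was 130 mM choline chloride, 50 mM HEPES/Tris pH 7.4, glucose, MgSO4, KCl, BSA. Filtered on GF/C with cold washes; scintillation counting. Nonspecific binding defined with 250 μM veratridine.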

[7] = test system: BXPC-3; experiment: Cell cycle arrest in human BxPC3 cells assessed as accumulation at S phase at 15 uM after 24 hrs using propidium iodide staining by FACS analysis (reference value: 33 %); type: functional; how it was run: as §2
[8] = test system: BXPC-3; experiment: Induction of apoptosis in human BxPC3 cells assessed as healthy cells at 5 uM using annexin V/7-AAD by FACS analysis (reference value: 79 %); type: functional
[9] = test system: BXPC-3; experiment: Cell cycle arrest in human BxPC3 cells assessed as accumulation at G1 phase at 15 uM after 24 hrs using propidium iodide staining by FACS analysis (reference value: 41 %); type: functional; how it was run: as §2
[10] = test system: BXPC-3; experiment: Induction of apoptosis in human BxPC3 cells assessed as cleaved caspase3 containing cells at 50 uM by antibody-based FACS analysis (reference value: 8.2 %); type: functional
[11] = test system: BXPC-3; experiment: Induction of apoptosis in human BxPC3 cells assessed as cleaved caspase3 containing cells at 0.5 uM by antibody-based FACS analysis (reference value: 8.2 %); type: functional
[12] = test system: NHDF; experiment: (§3) Growth inhibition of human NHDF cells after 48 hrs by SRB assay; type: cell-based; conditions: nhdf, 48 h; how it was run: as §1
[13] = as §3; type: cell-based; conditions: NHDF cells; how it was run: as §1
[14] = test system: HCT-116; experiment: Growth inhibition of human HCT116 cells after 48 hrs by SRB assay; type: functional; conditions: HCT-116, 48 h; how it was run: as §1
[15] = test system: IGROV-1; experiment: Cell cycle arrest in human IGROV1 cells assessed as accumulation at sub G1 phase at 15 uM after 24 hrs using propidium iodide staining by FACS analysis (reference value: 4 %); type: functional
[16] = test system: PC-3; experiment: Cell cycle arrest in human PC3 cells assessed as accumulation at G1 phase at 15 uM after 24 hrs using propidium iodide staining by FACS analysis (reference value: 36 %); type: functional
[17] = test system: BXPC-3; experiment: Induction of apoptosis in human BxPC3 cells assessed as total apoptotic death at 5 uM using annexin V/7-AAD by FACS analysis (reference value: 18 %); type: functional
How it was run: (§4)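 Cells plated 24 h before treatment, then exposed 24 h to 0.5, 5, 15 or 50 μM compound (final DMSO 0.5%); vehicle controls included. Cells scraped and stained with annexin V-FITC and 7-AAD for 15 min on ice in the dark. Flow cytometry with 488 nm excitation, 10,000 gated cells. Early apoptosis was annexin V+/7-AAD−, late was annexin V+/7-AAD+.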

[18] = test system: BXPC-3; experiment: Antitumor activity against human BxPC3 cells xenografted in SCID mouse assessed as tumor growth inhibition at 40 mg/kg, ip administered 3 consecutives days per week for three cycles measured after 3 cycles relative to control; type: functional; conditions: BXPC-3, ip, route intraperitoneal, read-out: TGI
How it was run: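 BxPC3 xenografts were grown in SCID mice from inocula of 10^6 exponentially growing cells, with 10 mice (20 tumors) per group. Treatment started ip once tumors averaged about 100 mm3. The test agent was given in 5% Tween 80 and gemcitabine in water for injection. Tumor volume was measured by caliper twice weekly and %ΔT/ΔC was computed; two-tailed Student's t test.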

[19] = test system: PC-3; experiment: Induction of apoptosis in human PC3 cells assessed as early apoptosis at 50 uM using annexin V/7-AAD by FACS analysis (reference value: 5 %); type: functional; how it was run: as §4
[20] = test system: BXPC-3; experiment: Cell cycle arrest in human BxPC3 cells assessed as accumulation at G1 phase at 0.5 uM after 24 hrs using propidium iodide staining by FACS analysis (reference value: 41 %); type: functional; how it was run: as §2
[21] = test system: BXPC-3; experiment: Induction of apoptosis in human BxPC3 cells assessed as cleaved caspase3 containing cells at 15 uM by antibody-based FACS analysis (reference value: 8.2 %); type: functional
[22] = test system: BXPC-3; experiment: Cell cycle arrest in human BxPC3 cells assessed as accumulation at G2 phase at 0.5 uM after 24 hrs using propidium iodide staining by FACS analysis (reference value: 12 %); type: functional; how it was run: as §2
[23] = test system: Mus musculus; experiment: Analgesic activity in CD1 mouse neuropathic pain model assessed as reduction in paw licking time at 50 mg/kg, po administered 1 hr prior to formalin challenge in presence of paclitaxel; type: functional, organism-based; parameters: dose 50 mg/kg
How it was run: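 CD1 male mice (34−40 g), free access to food and water, were given paclitaxel 6 mg/kg ip once in saline on day 0. On day 14 the test compound was given orally 1 h before formalin was injected into the hind paw. Time spent licking and biting the injected paw and leg was recorded at 0−5 and 35−40 min after formalin.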

[24] = test system: IGROV-1; experiment: Induction of apoptosis in human IGROV1 cells assessed as early apoptosis at 0.5 uM using annexin V/7-AAD by FACS analysis (reference value: 9 %); type: functional
[25] = test system: PC-3; experiment: Cell cycle arrest in human PC3 cells assessed as accumulation at G2 phase at 15 uM after 24 hrs using propidium iodide staining by FACS analysis (reference value: 12 %); type: functional
[26] = test system: PC-3; experiment: Cell cycle arrest in human PC3 cells assessed as accumulation at G2 phase at 0.5 uM after 24 hrs using propidium iodide staining by FACS analysis (reference value: 12 %); type: functional
[27] = read-out: LC50 (the source's name)

For CN1CCN(CCCc2ccc(C(c3ccccc3)C34CC5CC(CC(C5)C3)C4)cc2)CC1 (stereo unspecified), the Activity [1] was 25%, the GI50 [2] was 3.2 µM and the TGI [2] was 6.1 µM. It also gave a CC50 [2, 27] of 0.009 µM, an Activity [3] of 33% and an Activity [4] of 10%. The Activity [5] was 30%, the IC50 [6] was greater than 1 µM and the Activity [7] was 27%. For the same compound, the Activity [8] was 77%, the Activity [9] was 32% and the Activity [10] was 4.8%. For the same compound, the Activity [11] was 4%, the LC50 [12] was 100 µM and the TGI [12] was 78.2 µM. For the same compound, the GI50 at 48 h [13] was 9.68 µM, the GI50 [14] was 3.38 µM and the TGI [14] was 6.05 µM. For the same compound, the CC50 [14, 27] was 0.00873 µM, the Activity [15] was 12% and the Activity [16] was 25%. The Activity [17] was 21%, the inhibition in vivo at 40 mg/kg [18] was 21.8% and the Activity [19] was 15%. The Activity [20] was 41%, the Activity [21] was 17.5% and the Activity [22] was 11%. The Activity [23] was “Active”, the Activity [24] was 8% and the Activity [25] was 11%. For the same compound, the Activity [26] was 15%.
